pIC50: −log10 of the molar value.

For experiment [1], the target named is Histone-lysine N-methyltransferase EZH2 (Homo sapiens, UniProt O75530+Q15022+Q15910). Description: Inhibition of EZH2 histone methyltransferase activity of EZH2/EED/SUZ12 protein complex (unknown origin) using histone H3 peptide as substrate (21 to 44 residues) in presence of [3H]-S-adenosylmethionine after 2 hrs by scintillation proximity assay. The essentials: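 20 nM EZH2 trimeric complex with 2 μM 3H-SAM and 1 μM biotinylated H3(21–44) in 20 mM Tris-HCl pH 8, 5 mM DTT, 0.01% Triton X-100. Incubated 1 h at 23 °C, quenched with guanidine hydrochloride, then 2 h streptavidin flash-plate capture. Activity scaled between no-compound and no-enzyme counts.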
(In general: SPA uses beads or plates that emit light when radiolabelled molecules are held near them.)

Experiment [2] addresses T1, Histone-lysine N-methyltransferase EZH1 (Homo sapiens, UniProt Q92800).
T1 sequence (Q92800 whole entry): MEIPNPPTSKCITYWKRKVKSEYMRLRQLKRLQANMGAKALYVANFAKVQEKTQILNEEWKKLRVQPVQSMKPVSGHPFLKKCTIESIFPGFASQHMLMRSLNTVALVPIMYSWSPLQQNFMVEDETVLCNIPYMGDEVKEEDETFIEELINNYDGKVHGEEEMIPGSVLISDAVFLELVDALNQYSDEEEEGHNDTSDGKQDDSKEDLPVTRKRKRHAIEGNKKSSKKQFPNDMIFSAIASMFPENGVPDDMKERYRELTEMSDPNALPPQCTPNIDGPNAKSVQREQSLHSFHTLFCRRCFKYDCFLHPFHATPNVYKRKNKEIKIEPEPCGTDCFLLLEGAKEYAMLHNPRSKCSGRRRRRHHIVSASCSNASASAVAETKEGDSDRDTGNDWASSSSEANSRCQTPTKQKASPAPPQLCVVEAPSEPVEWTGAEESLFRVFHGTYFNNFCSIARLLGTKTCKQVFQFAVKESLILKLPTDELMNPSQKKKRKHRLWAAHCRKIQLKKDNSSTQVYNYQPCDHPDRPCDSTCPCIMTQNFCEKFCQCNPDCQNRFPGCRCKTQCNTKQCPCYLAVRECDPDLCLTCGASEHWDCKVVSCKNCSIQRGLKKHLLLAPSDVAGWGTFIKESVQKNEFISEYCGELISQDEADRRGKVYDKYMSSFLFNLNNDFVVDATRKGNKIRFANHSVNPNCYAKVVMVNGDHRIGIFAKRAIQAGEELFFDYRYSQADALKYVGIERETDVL
Description: Inhibition of EZH1 histone methyltransferase activity of EZH1/EED/SUZ12/RBBP4/AEBP2 protein complex (unknown origin) using histone H3 peptide as substrate (21 to 44 residues) in presence of [3H]-S-adenosylmethionine after 2 hrs by scintillation proximity assay. The essentials:
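10 nM EZH1 pentameric complex with 4 μM 3H-SAM and 1 μM biotinylated H3(21–44) in 20 mM Tris-HCl pH 8, 5 mM DTT, 0.01% Triton X-100. Reaction run 1 h at 23 °C, stopped with guanidine hydrochloride, then captured 2 h on a streptavidin flash plate. Counts normalized to no-compound (100%) and no-enzyme (0%) controls.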

Histone-lysine N-methyltransferase EZH2, sequence (Q15910 whole entry, the tested form may be a part, one chain of several): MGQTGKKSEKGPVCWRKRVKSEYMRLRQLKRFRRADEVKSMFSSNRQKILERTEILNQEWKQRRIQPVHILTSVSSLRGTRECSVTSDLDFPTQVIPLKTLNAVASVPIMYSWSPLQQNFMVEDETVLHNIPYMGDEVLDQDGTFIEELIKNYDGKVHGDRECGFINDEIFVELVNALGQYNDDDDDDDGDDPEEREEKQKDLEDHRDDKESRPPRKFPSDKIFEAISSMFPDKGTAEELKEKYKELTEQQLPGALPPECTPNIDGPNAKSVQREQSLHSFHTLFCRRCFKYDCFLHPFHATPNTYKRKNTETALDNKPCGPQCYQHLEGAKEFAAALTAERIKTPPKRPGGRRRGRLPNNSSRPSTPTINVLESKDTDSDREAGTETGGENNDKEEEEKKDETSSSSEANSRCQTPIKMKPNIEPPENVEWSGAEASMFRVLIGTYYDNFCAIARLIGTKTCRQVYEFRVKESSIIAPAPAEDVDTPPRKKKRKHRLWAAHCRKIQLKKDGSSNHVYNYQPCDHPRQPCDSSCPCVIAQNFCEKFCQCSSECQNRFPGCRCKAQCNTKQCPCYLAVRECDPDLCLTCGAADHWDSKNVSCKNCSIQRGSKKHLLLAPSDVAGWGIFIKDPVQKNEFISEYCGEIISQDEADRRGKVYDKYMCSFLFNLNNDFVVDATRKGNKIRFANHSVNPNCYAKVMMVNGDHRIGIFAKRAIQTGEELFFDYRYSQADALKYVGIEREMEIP

As usually defined, the pIC50 is the IC50 on a negative log10 scale, so that one unit is a factor of ten. Take `CCCc1cc(C)[nH]c(=O)c1CNC(=O)c1cc(-c2ccc(N3CCN(C(C)C)CC3)nc2)cc2c1cnn2C(C)C`: in experiment [1], the negative logarithm of the IC50 (pIC50) is over 8.00.

Take `CCc1cc(C)c(CNC(=O)c2cc(-c3ccc(N4CCN(C(C)C)CC4)nc3)cc3c2cnn3C(C)C)c(=O)[nH]1`: the negative logarithm of the IC50 (pIC50) in experiment [2] is under 5.30; in experiment [1], 7.14.

As for `CC(C)N1CCN(c2ccc(-c3cc(C(=O)NCc4ccc[nH]c4=O)c4cnn(C(C)C)c4c3)cn2)CC1`, the pIC50 in experiment [2] and in experiment [1] was under 5.30 each time.

With `CCCc1cc(C)[nH]c(=O)c1CNC(=O)c1nn(C(C)C)c2ccc(-c3ccc(N4CCN(C(C)C)CC4)nc3)cc12`, the pIC50 in experiment [2] and in experiment [1] was under 5.30 throughout.

With `CCCc1cc(C)[nH]c(=O)c1CNC(=O)c1cc(-c2ccc(N3CCN(C(C)C)CC3)nc2)cc2nn(C(C)C)cc12`, the pIC50 in experiment [2] is under 5.60; in experiment [1], 6.42.

In the case of `CCCc1cc(C)[nH]c(=O)c1CNC(=O)c1cc(-c2ccc(N3CCN(C(C)C)CC3)nc2)cc2c1cnn2CC1CCC1`, the pIC50 in experiment [2] was under 5.60; in experiment [1], 7.24.

As for `CCCc1cc(C)[nH]c(=O)c1CNC(=O)c1cc(-c2ccc(N3CCN(C(C)C)CC3)nc2)cc2c1cnn2C1CCCCC1`, the pIC50 in experiment [1] was over 8.00.

For `CCCc1cc(C)[nH]c(=O)c1CNC(=O)c1cc(-c2ccc(N3CCN(C(C)C)CC3)nc2)c2cnn(C(C)C)c2c1`, the pIC50 in experiment [2] was under 5.30; in experiment [1], 6.27.

As for `CCCc1cc(C)[nH]c(=O)c1CNC(=O)c1nn(C(C)C)c2cc(-c3ccc(N4CCN(C(C)C)CC4)nc3)ccc12`, the pIC50 in experiment [2] and in experiment [1] was under 5.30 each time.

As to `Cc1[nH]c(=O)c(CNC(=O)c2cc(-c3ccc(N4CCN(C(C)C)CC4)nc3)cc3c2cnn3C(C)C)c(C)c1C`, the pIC50 is under 5.30 in experiment [2] and 6.48 in experiment [1].

With `CCCCC(CC)Cn1ncc2c(C(=O)NCc3c(CCC)cc(C)[nH]c3=O)cc(-c3ccc(N4CCN(C(C)C)CC4)nc3)cc21` (configuration not stated), the pIC50 in experiment [2] is under 5.30; in experiment [1], 5.95.

Take `CCCc1cc(C)[nH]c(=O)c1CNC(=O)c1cc(-c2ccc(N3CCN(C(C)C)CC3)nc2)cc2c1cnn2CCCCCCO`: the pIC50 in experiment [2] is 6.40; in experiment [1] it was 7.60.

`Cc1cc(C)c(CNC(=O)c2cc(-c3ccc(N4CCN(C(C)C)CC4)nc3)cc3c2cnn3C(C)C)c(=O)[nH]1`: the pIC50 in experiment [2] is under 5.60.

On to `Cc1[nH]c(=O)c(CNC(=O)c2cc(-c3ccc(N4CCN(C(C)C)CC4)nc3)cc3c2cnn3C(C)C)c2c1CCC2`, for which the pIC50 in experiment [2] was under 5.60; in experiment [1] it was 7.49.

`CCC(C)c1cc(C)c(CNC(=O)c2cc(-c3ccc(N4CCN(C(C)C)CC4)nc3)cc3c2cnn3C(C)C)c(=O)[nH]1` (configuration not stated): the pIC50 is under 5.90 in experiment [2] and 7.49 in experiment [1].

For the compound `CCCc1cc(C)[nH]c(=O)c1CNC(=O)c1cc(-c2ccc(N3CCN(C(C)C)CC3)nc2)cc2c1cnn2C1CCCCCC1`, the negative-log IC50 (pIC50) is under 5.60 in experiment [2] and 6.93 in experiment [1].

As to `CCCc1cc(C)[nH]c(=O)c1CNC(=O)c1cc(-c2ccccc2)cc2c1cnn2C(C)C`, the pIC50 in experiment [2] was under 5.90; in experiment [1], 7.39.

On to `CCCc1cc(C)[nH]c(=O)c1CNC(=O)c1cnn2c(-c3ccc(N4CCN(C(C)C)CC4)nc3)cccc12`, for which the pIC50 in experiment [2] and in experiment [1] was under 5.30 each time.

Take `Cc1[nH]c(=O)c(CNC(=O)c2cc(-c3ccc(N4CCN(C(C)C)CC4)nc3)cc3c2cnn3C(C)C)c2c1CCCC2`: the negative-log IC50 (pIC50) in experiment [2] and in experiment [1] was under 5.60 in each case.

Regarding `CCCc1cc(C)[nH]c(=O)c1CNC(=O)c1cc(-c2ccc(N3CCN(C(C)C)CC3)nc2)cc2c1cnn2C(C)(C)C`, the values for the pIC50 in experiment [2] and in experiment [1] were 6.90 and over 8.00, respectively.

`CCCc1cc(C)[nH]c(=O)c1CNC(=O)c1cc(-c2ccc(N3CCN(C(C)C)CC3)nc2)cc2c1cnn2C`: the results for the pIC50 in experiment [2] and in experiment [1] were under 5.60 and 6.72, respectively.

With `CCCc1cc(C)[nH]c(=O)c1CNC(=O)c1cc(-c2ccccn2)cc2c1cnn2C(C)C`, the pIC50 in experiment [2] is 6.17; in experiment [1], 7.62.

Regarding `Cc1cc(O)c(CNC(=O)c2cc(-c3ccc(N4CCN(C(C)C)CC4)nc3)cc3c2cnn3C(C)C)c(=O)[nH]1`, the negative-log IC50 (pIC50) in experiment [2] and in experiment [1] was under 5.00 in each case.

In the case of `CC(C)N1CCN(c2ccc(-c3cc(C(=O)NC4CC(C)(C)NC(C)(C)C4)c4cnn(C(C)C)c4c3)cn2)CC1`, the pIC50 in experiment [2] and in experiment [1] was under 5.00 each time.

With `CCCc1cc(C)[nH]c(=O)c1CNC(=O)c1cc(-c2ccc(N3CCN(C(C)C)CC3)nc2)cc2c1cnn2C(CC)CC`, the pIC50 in experiment [2] was 6.90; in experiment [1] it was over 8.00.

As to `CCc1c(C)c[nH]c(=O)c1CNC(=O)c1cc(-c2ccc(N3CCN(C(C)C)CC3)nc2)cc2c1cnn2C(C)C`, the negative logarithm of the IC50 (pIC50) in experiment [2] is under 5.30; in experiment [1], 5.99.

In the case of `Cc1cc(CC(C)C)c(CNC(=O)c2cc(-c3ccc(N4CCN(C(C)C)CC4)nc3)cc3c2cnn3C(C)C)c(=O)[nH]1`, the pIC50 in experiment [2] was 6.68; in experiment [1] it was over 8.00.

Regarding `CCCc1cc(C)[nH]c(=O)c1CNC(=O)c1cc(-c2ccc(F)cc2)cc2c1cnn2C(C)C`, the negative-log IC50 (pIC50) in experiment [2] is under 5.90; in experiment [1], 7.32.

Turning to `CCCc1cc(C)[nH]c(=O)c1CNC(=O)c1cc(-c2ccc(N3CCN(CC)CC3)nc2)cc2c1cnn2C(C)C`, the values for the pIC50 in experiment [2] and in experiment [1] were 7.06 and over 8.00, respectively.

In the case of `Cc1cc(C(C)C)c(CNC(=O)c2cc(-c3ccc(N4CCN(C(C)C)CC4)nc3)cc3c2cnn3C(C)C)c(=O)[nH]1`, the pIC50 in experiment [2] was 6.49; in experiment [1], over 8.00.

`CCCc1cc(C)[nH]c(=O)c1CNC(=O)c1cc(-c2ccc(N3CCN(C(C)C)CC3)nc2)cc2c1cnn2C1CCCC1`: the pIC50 is 6.97 in experiment [2] and over 8.00 in experiment [1].

`CCCc1cc(C)[nH]c(=O)c1CNC(=O)c1cc(-c2ccc(N3CCN(C(C)C)CC3)nc2)cc2c1cnn2CC1CCCCC1`: the pIC50 in experiment [2] is under 5.60; in experiment [1], 6.16.

Turning to `Cc1cc(C(C)(C)C)[nH]c(=O)c1CNC(=O)c1cc(-c2ccc(N3CCN(C(C)C)CC3)nc2)cc2c1cnn2C(C)C`, the pIC50 in experiment [2] and in experiment [1] was under 5.00 throughout.

As to `CCCc1cc(C)[nH]c(=O)c1CNC(=O)c1cc(-c2ccc(C(F)(F)F)cc2)cc2c1cnn2C(C)C`, the negative-log IC50 (pIC50) is under 5.90 in experiment [2] and 7.18 in experiment [1].

Regarding `Cc1cc(C2CCCC2)c(CNC(=O)c2cc(-c3ccc(N4CCN(C(C)C)CC4)nc3)cc3c2cnn3C(C)C)c(=O)[nH]1`, the pIC50 in experiment [2] was 7.07; in experiment [1] it was over 8.00.

With `CCCc1cc(C)[nH]c(=O)c1CNC(=O)c1cc(-c2ccc(N3CCN(C(C)C)CC3)nc2)cc2c1cnn2CC1CCCC1`, the pIC50 in experiment [2] was under 5.60; in experiment [1] it was 6.83.

On to `CCCc1cc(C)[nH]c(=O)c1CNC(=O)c1cn2ccc(-c3ccc(N4CCN(C(C)C)CC4)nc3)cc2n1`, for which the pIC50 in experiment [2] and in experiment [1] was under 5.00 in each case.

As to `CCCc1cc(C)[nH]c(=O)c1CNC(=O)c1cc(-c2ccc(N3CCN(C(C)C)CC3)nc2)cc2c1cnn2Cc1ccccc1`, the pIC50 in experiment [2] is under 5.30; in experiment [1], 6.55.

For the compound `CCCc1cc(C)[nH]c(=O)c1CNC(=O)c1cc(-c2ccc(N3CCN(C(C)C)CC3)nc2)cc2c1cnn2CCC1CCCCC1`, the pIC50 in experiment [2] is under 5.60; in experiment [1], under 5.90.

On to `Cc1ncc(CNC(=O)c2cc(-c3ccc(N4CCN(C(C)C)CC4)nc3)cc3c2cnn3C(C)C)c(=O)[nH]1`, for which the figures for the pIC50 in experiment [2] and in experiment [1] were under 5.00 and under 5.64, respectively.

Take `CCCc1cc(C)[nH]c(=O)c1CNC(=O)c1cccn2c(-c3ccc(N4CCN(C(C)C)CC4)nc3)cnc12`: the negative-log IC50 (pIC50) in experiment [2] and in experiment [1] was under 5.30 in each case.

For the compound `CC(C)N1CCN(c2ccc(-c3cc(C(=O)NCc4cnc[nH]c4=O)c4cnn(C(C)C)c4c3)cn2)CC1`, the pIC50 in experiment [2] and in experiment [1] was under 5.00 in each case.

On to `Cc1cc(-c2ccccc2)[nH]c(=O)c1CNC(=O)c1cc(-c2ccc(N3CCN(C(C)C)CC3)nc2)cc2c1cnn2C(C)C`, for which the negative-log IC50 (pIC50) in experiment [2] and in experiment [1] was under 5.00 each time.

Take `Cc1[nH]c(=O)[nH]c(=O)c1CNC(=O)c1cc(-c2ccc(N3CCN(C(C)C)CC3)nc2)cc2c1cnn2C(C)C`: the pIC50 in experiment [2] and in experiment [1] was under 5.00 throughout.

As for `CCCc1cc(C)[nH]c(=O)c1CNC(=O)c1cc(-c2ccc(N3CCNCC3)nc2)cc2c1cnn2C(C)C`, the values for the pIC50 in experiment [2] and in experiment [1] were 7.22 and over 8.00, respectively.

For the origin of these results see ChEMBL document CHEMBL4477241, “Structure-Activity Relationship Studies for Enhancer of Zeste Homologue 2 (EZH2) and Enhancer of Zeste Homologue 1 (EZH1) Inhibitors” (J Med Chem, 2016).
